Our source for the IC50, spermine attenuation ratio and EC50 values is ChEMBL document CHEMBL1142883, “New polyamine-sensitive inhibitors of the NMDA receptor: syntheses and pharmacological evaluation” (Eur J Med Chem, 2007).

Test [1] deals with Glutamate NMDA receptor. The test is described as follows: Displacement of [3H]MK-801 from rat brain NMDA receptor. In outline:
(§1)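 [³H]MK-801 at 5 nM is bound to rat brain membranes, with the co-agonists glutamic acid and glycine added. Incubation lasts 2 h, close to equilibrium. Nonspecific binding is binding to closed channels: no glutamate or glycine, with D-APV and 5,7-DCKA added. The standard buffer is 50 mM Tris, switched to 10 mM Tris for buffer-sensitive inhibition. Replicate counts are given per value.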

The target in test [2] is Glutamate NMDA receptor. The test can be described thus: Displacement of [3H]MK-801 from NMDA receptor in rat brain in presence of 100 uM spermine. In kind it is tissue-based. In outline:
as §1

For test [3], the target named is Glutamate NMDA receptor. The test can be described thus: Displacement of [3H]MK801 from rat brain NMDA receptor in presence of 30 uM spermine. The procedure, abridged:
as §1

In test [4] the target is Glutamate NMDA receptor. The test is described as follows: Stimulation of [3H]MK-801 binding to rat brain NMDA receptor. In outline: as §1

SMILES strings stand for the structures.

Take `Cc1cc(CCCCN)sc1CCCCCCCCN`: in test [1], the IC50 turned out to be 1.62 µM. Besides, in test [2], the spermine attenuation ratio was 3.9.
`CCc1cc(CCCCN)sc1CCCCCCCCN` returned an IC50 in test [1] of 3.23 µM. Moreover, the spermine attenuation ratio in test [2] stood at 2.67.
On to `NCCCCCCCCc1ccc(CCCCN)s1`, for which the IC50 in test [1] came out at 0.54 µM. The values for the spermine attenuation ratio in test [2] and in test [3] were 8.84 and 15.1, respectively.
As to `NCCCCc1ccc(CCCCN(CC[C@@H](N)Cc2ccccc2)Cc2ccccc2)s1`, the IC50 in test [1] was found to be 9.62 µM. In test [3], the spermine attenuation ratio stood at 1.66.
As for `NCCCCCCCCc1ccc(CC2CCNCC2)s1`, the IC50 in test [1] worked out at 0.63 µM. Besides, in test [2], the spermine attenuation ratio came out at 9.07.
Consider `NCCCCCCCCCCCCCCN`, for which the IC50 in test [1] came to 5.28 µM. Also, the spermine attenuation ratio in test [2] is 6.94.
Turning to `CNCCCCCCCCc1ccc(CC2CCNCC2)s1`, in test [1], the IC50 turned out to be 2.48 µM. The spermine attenuation ratio in test [2] was found to be 8.58.
The corresponding values for `NCCCCC#CCCCCCCCCN` are 6.73 µM and 5.38.
With `NCCCCCCCCc1ccc(CCCCN)cc1`, the IC50 in test [1] was 0.87 µM. In addition, the spermine attenuation ratio in test [2] came to 7.95.
Consider `Cc1cc(CCCCCCCCN)sc1CCCCN`, for which, in test [1], the IC50 came to 1.08 µM. Besides, in test [2], the spermine attenuation ratio came to 4.07.
The like results for `CN(C)CCCCCCCCc1ccc(CC2CCNCC2)s1` were, in that order, 15.2 µM and 7.67.
In test [1], `NCCCCc1ccc(Cc2ccc(CCCCN)s2)s1` had an IC50 of 1.76 µM. Also, the spermine attenuation ratio in test [3] was found to be 16.8.
In turn, `N=C(N)NCCCCCCc1ccc(CCNC(=N)N)s1` registered an IC50 in test [1] of 1.04 µM. Moreover, the spermine attenuation ratio in test [3] came out at 23.4.
With `N=C(N)NCCCCCCCCc1ccc(CCCNC(=N)N)s1`, the IC50 in test [1] was found to be 0.31 µM. In addition, the spermine attenuation ratio in test [3] amounted to 6.29.
In turn, `N=C(N)NCCCCCCCCc1ccc(CCCCNC(=N)N)s1` gave an IC50 in test [1] of 0.77 µM. In addition, the spermine attenuation ratio in test [3] was 3.95.
`CNCCCCCCCCc1ccc(CCCCNC)s1` yielded an IC50 in test [1] of 5.3 µM. For the same compound, in test [2], the spermine attenuation ratio was 7.7.
`CN(C)CCCCCCCCc1ccc(CCCCN(C)C)s1` displayed an IC50 in test [1] of 358 µM. Moreover, the spermine attenuation ratio in test [2] worked out at 2.79.
The like results for `CCCNCCCCCCCCc1ccc(CCCCNCCC)s1` were, in that order, 114 µM and 2.98.
In test [1], `C=CCNCCCCCCCCc1ccc(CCCCNCC=C)s1` registered an IC50 of 13.3 µM. For the same compound, the spermine attenuation ratio in test [2] came to 6.57.
The like results for `c1ccc(CNCCCCCCCCc2ccc(CCCCNCc3ccccc3)s2)cc1` were, in that order, 8.67 µM and 0.98.
In test [1], `NCCCCc1ccc(CCOCCOCCN)s1` returned an IC50 of 4.2 µM. The spermine attenuation ratio in test [3] came to 16.8.
The compound `NCCCCc1ccc(CCNC(=O)CNC(=O)CN)s1` had an IC50 in test [1] of 111 µM. Also, the spermine attenuation ratio in test [3] worked out at 5.48.
The like results for `NCCCCc1ccc(CCCCNCCCN)s1` were, in that order, 5.2 µM and 29.
With `NCCCCc1ccc(CCNCCNCCN)s1`, in test [1], the IC50 was 282 µM. Besides, in test [4], a half-maximal response (EC50) required 1.9 µM.
Turning to `CC(N)CC(=O)NCCCCc1ccc(CCCCN)s1` (stereo unspecified), in test [1], the IC50 came to 2.21 µM. Besides, the spermine attenuation ratio in test [3] came out at 65.4.
The compound `CC(CN)C(=O)NCCCCc1ccc(CCCCN)s1` (stereo unspecified) gave an IC50 in test [1] of 24.7 µM. For the same compound, the spermine attenuation ratio in test [3] is 10.3.
The corresponding values for `NCCCCc1ccc(CCCCNC(=O)C(CN)c2ccccc2)s1` (stereo unspecified) are 11.7 µM and 10.1.
The corresponding values for `NCCCCc1ccc(CCCCN(Cc2ccccc2)C(=O)C[C@@H](N)Cc2ccccc2)s1` are 13.4 µM and 1.71.
Consider `NCCCCc1ccc(CCCCNC(=O)CC(N)c2ccccc2)s1` (stereo unspecified), for which, in test [1], the IC50 turned out to be 6.81 µM. The spermine attenuation ratio in test [3] is 15.
As to `NCCCCCCCCc1ccc(CCCN)s1`, in test [1], the IC50 was 5.47 µM. For the same compound, the spermine attenuation ratio in test [3] is 9.57.
The like results for `NCCCCc1ccc(CCCCNC(=O)CCN)s1` were, in that order, 1.19 µM and 51.4.
The compound `NCCCCCCCCNC(=O)CCN` had an IC50 in test [1] of 53 µM. In test [3], the spermine attenuation ratio stood at 75.
For `NCCCCCCCCc1ccc(Cc2ccccc2CN)s1`, the IC50 in test [1] came out at 1.13 µM. In test [2], the spermine attenuation ratio worked out at 2.96.
As to `N=C(N)NCCCCCCCc1ccc(CCCNC(=N)N)s1`, the IC50 in test [1] was 0.74 µM. Moreover, the spermine attenuation ratio in test [3] was 7.47.
Take `NCCCCCCCCCCCCN`: in test [1], the IC50 was found to be 7.05 µM. The spermine attenuation ratio in test [3] was 34.6.
